# Cneo AK release – Cryptococcus neoformans lysis via adenylate kinase release | AID 651654 | C. neoformans lysis, adenylate kinase release luminescence, 4 h; normalised: neutral wells 0, clomiphene wells 100 | lysis activity, % at 15 µM | 360,000 tested, 0.2% active;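 active means mean lysis activity across replicates of at least 80%, whatever share of replicates individually reach that level; inactive means mean lysis activity below 80%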
#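 Signal: Adenylate kinase release luminescence | Assay system: Log-phase Cryptococcus neoformans yeast cells | Input: Cells at 5 × 10^6 per mL | Buffer or medium: Fresh YPD growth medium | Compound: Single dose | Schedule: Static 4 h at 37 °C with compound, 1 h detection | Controls: Clomiphene | Read-out: Luminescence rise reflecting yeast cell lysis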
# Statin myotox sup – suppressors of simvastatin-induced myotoxicity in C2C12 myotubes; ATP luminescence, 48 h; scaled: DMSO 0, geranylgeraniol control 100; rescue of ATP level, % at 7.49 µM; AID 602340; 330,000 tested, 0.78% active;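 active means mean ATP rescue above about 67%, or every replicate alone reaching that limit, limit read from the data, passing the limit was not always enough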;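 further: myotubes were challenged with 10 µM simvastatin during compound exposure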
# SUMO Mot1 rescue – inhibitors of SUMOylation pathway: yeast Mot1-301 growth rescue; S. cerevisiae Mot1-301 growth rescue, ATP luminescence, 38.5C; percent above DMSO median, 100 means doubled; growth rescue, % at 18.8 µM; 320,000 tested, 1% active; AID 2716;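 active means every valid replicate shows activation above 250% relative to neutral control wells; inactive means the rest, any valid replicate at or below 250%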;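 further: OY570 slx delta 5 strain wells were the positive control but not used for scaling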
# Mot1 SUMO dose – SUMO pathway inhibitors in yeast Mot1-301 growth | shares compounds with SUMO Mot1 rescue | growth activity, percent, % at 42 µM | AID 493004 | S. cerevisiae Mot1-301 galactose growth, ATP luminescence, 24 h; -100 = growth of slx-deleted rescue strain | 2,300 tested, under 10 active;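 active means Signal drops as the depositor expects, and the fitted half-maximal dose is no more than ten times the top valid tested dose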;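 further: more negative values mean stronger growth rescue toward the control strain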
# Starred values were filed as active, the others as inactive; nt = no result shown; + = active, no number; [ ] = another dose, or the depositor's remark. Only some compounds are listed: those with a hit (about 1.5% of all), similar ones and a draw of the others.
SMILES,Cneo AK release,Statin myotox sup,SUMO Mot1 rescue,Mot1 SUMO dose
O=C(C[C@@H]1C[C@H]2c3cc(NS(=O)(=O)c4ccc(F)cc4)ccc3O[C@H]2[C@H](CO)O1)NCc1ccccc1F,-6.8,-3.1,nt,nt
C[C@H](CO)N1C[C@H](C)[C@@H](CN(C)S(=O)(=O)c2ccc(F)cc2)Oc2ccc(NS(=O)(=O)c3ccc(Cl)cc3)cc2C1=O,-1.8,-58.3,nt,nt
C/C=C/c1ccc([C@H]2[C@@H](CO)N3CCCCN(C(=O)Nc4cc(F)ccc4F)C[C@@H]23)cc1,54.5,47.5,nt,nt
COc1ccc(NC(=O)C2CCCN2S(=O)(=O)c2cccc3cccnc23)cc1OC (configuration not stated),1.5,22.3,413.7*,0.2
COc1ccccc1NC(=O)N[C@@H]1CC[C@H](CC(=O)N[C@@H](C)c2ccccc2)O[C@@H]1CO,5.5,21.5,nt,nt
COc1ccc(S(=O)(=O)N(C)C[C@H]2Oc3c(NC(=O)c4cc(C)nn4C)cccc3C(=O)N([C@H](C)CO)C[C@@H]2C)cc1,4.8,-19.0,nt,nt
CC[C@H]1CCCCc2ccccc2[C@@H](C(=O)C[C@@H](O)CC(C)=O)OC1=O,1.5,3.6,527.0*,-0.7
CC[C@@H]1CCCCc2ccccc2[C@H](C(=O)C[C@@H](O)CC(C)=O)OC1=O,1.1,8.2,11.0,nt
COCC(=O)N(C)C[C@H]1Oc2cc(C#CC(C)C)ccc2S(=O)(=O)N([C@@H](C)CO)C[C@H]1C,1.0,27.6,nt,nt
CCOC(=O)/C(=N\Nc1cccc(C(F)(F)F)c1)N(CCOC)CCOC,-1.8,nt,nt,nt
CCN1CCCC1CN(Cc1cc2ccc(C)cc2[nH]c1=O)C(=S)Nc1ccccc1C(=O)OC (configuration not stated),nt,nt,+,-0.4
CCCC(=O)Nc1ccc(Sc2ccc([N+](=O)[O-])cc2)cc1,-1.9,10.7,373.6*,0.1
Cc1ccc(NC(=O)/C=N/OCC(=O)NCc2ccccc2Cl)cc1,-6.7,nt,464.4*,0.2
CO[C@@H]1CN(C)C(=O)c2ccc(NC(=O)c3ccc4c(c3)OCO4)cc2OC[C@@H](C)N(CC2CC2)C[C@@H]1C,1.7,-2.9,nt,nt
Cc1ccc(NS(=O)(=O)c2c(C)[nH]c(C)c2C(=O)N2CCCCC2)c(Cl)c1,1.0,10.2,476.6*,-0.1
CO[C@H]1CN(C)C(=O)c2cc(NC(=O)C3CC3)ccc2OC[C@H](C)N(CC2CCOCC2)C[C@H]1C,-9.5,6.4,nt,nt
C[C@H]1O[C@H]1P(=O)(O)O,-2.7,1.1,974.8*,0.8
COc1ccc2c(c1)OC[C@H]1[C@H]2N2C(=O)c3cc(F)ccc3NC(=O)[C@@]2(C)[C@H]1c1ccccc1,-2.0,-16.4,+,-0.4
Cc1ccc(CC(=O)O/N=C(\N)c2cccc([N+](=O)[O-])c2)cc1,nt,nt,448.1*,0.2
COc1ccc(S(=O)(=O)Nc2ccc3c(c2)[C@@H]2C[C@@H](CC(=O)O)O[C@@H](CO)[C@@H]2O3)cc1,-5.6,5.4,nt,nt
C[C@@H]1CN([C@H](C)CO)C(=O)Cc2cc(NC(=O)C3CC3)ccc2O[C@H]1CN(C)C,1.8,-1.1,nt,nt
CCCC#Cc1cnc2c(c1)C(=O)N([C@@H](C)CO)C[C@H](C)[C@@H](CN(C)C(=O)NCCC)O2,-1.3,14.1,nt,nt
CNC(=O)C[C@H]1CC[C@H]2[C@H](COc3ccc(NC(=O)c4ccc(C(F)(F)F)cc4)cc3C(=O)N2C)O1,-1.5,8.1,nt,nt
COc1cc(/C=N/NC2=NS(=O)(=O)c3ccccc32)cc(OC)c1OC,0.7,11.6,629.7*,0.2
Cc1ccc(Cn2c(NCCc3ccccc3)nc3c2c(=O)n(C)c(=O)n3C)cc1,1.9,-5.5,970.1*,0.6
SMILES,Cneo AK release,Statin myotox sup,SUMO Mot1 rescue,Mot1 SUMO dose
CCOC(=O)c1cc([N+](=O)[O-])c([N+](=O)[O-])cc1NC(C)=O,-4.5,-3.6,486.6*,-0.3
CC(C)CN(C(=O)CCC(=O)OCC(=O)c1ccc(F)c(F)c1)c1c(N)n(CC(C)C)c(=O)[nH]c1=O,0.4,nt,-7.0,nt
C[C@H]1CN([C@@H](C)CO)C(=O)Cc2cc(NC(=O)c3ccncc3)ccc2O[C@H]1CN(C)S(C)(=O)=O,47.6,-2.4,nt,nt
C[C@@H]1CN([C@@H](C)CO)C(=O)c2cc(C3=CCCC3)cnc2O[C@H]1CN(C)Cc1cccnc1,-2.0,-9.4,nt,nt
CCOc1ccc(-c2nnn(CC(=O)NCc3ccco3)n2)cc1,3.2,-4.7,0.1,nt
CC(C)[C@H](NS(=O)(=O)c1ccccc1)C(=O)OCC(=O)NC1CCCCC1,0.7,-3.5,-1.5,nt
CO[C@H]1CN(C)C(=O)c2cc(NC(=O)C3CC3)ccc2OC[C@@H](C)N(C(=O)Cc2ccccn2)C[C@@H]1C,-3.0,-4.1,nt,nt
Cc1n[nH]c(=O)c2c(NC(=O)COC(=O)Cc3ccc(Cl)cc3Cl)oc(C)c12,3.9,6.0,535.3*,0.5[21 µM]
COc1cc2c(cc1OC)CN(C(=O)c1ccc(-c3ccccc3)cc1)CC2,-5.2,-18.5,163.1,nt
CCOC(=O)c1ccc(NC(=O)c2ccccc2[N+](=O)[O-])cc1,0.7,5.7,-3.9,nt
Cc1ccc(Sc2cnccc2C#N)cc1,-5.2,6.3,618.3*,1.8
CC(=O)c1cnn(-c2ccccc2)c1C,nt,2.9,60.6,nt
O=C(Nc1ccccc1)N[C@H]1CC[C@@H](CCNC(=O)c2ccccc2F)O[C@@H]1CO,-0.2,-6.0,nt,nt
CC(=O)N(C)C[C@H]1Oc2cc(/C=C/c3ccccc3)ccc2S(=O)(=O)N([C@@H](C)CO)C[C@@H]1C,-8.2,nt,nt,nt
CC1CCN(CCCCOc2ccc(F)cc2)CC1,-0.3,4.3,547.5*,0.5
Cc1cc(C(=O)Nc2cccc3c2O[C@@H](CN(C)Cc2ccc(-c4ccccc4)cc2)[C@H](C)CN([C@H](C)CO)C3=O)n(C)n1,-3.3,-13.7,nt,nt
CCC(CC)C(=O)Nc1ccc(Sc2ccc([N+](=O)[O-])cc2)cc1,4.4,-32.8,11.7,nt
Nc1nc(CSc2nnnn2-c2ccc(Cl)cc2)nc(N2CCOCC2)n1,nt,nt,376.0*,-0.3
CN(C)C(=O)c1ccc(-c2ccc([C@@H]3[C@@H](CO)N4CCCCN(CCC(F)(F)F)C[C@@H]34)cc2)cc1,4.9,4.4,nt,nt
O=C(NCC[C@@H]1CC[C@@H](NC(=O)c2ccc3c(c2)OCO3)[C@H](CO)O1)Nc1ccc(Cl)cc1,1.2,-0.3,nt,nt
O=C(NCCc1cnccn1)C1CCC(=O)N(Cc2ccc(Cl)cc2)C1 (configuration not stated),-1.1,-1.3,523.2*,0.2
COc1cc(/C=C(\NC(=O)c2ccccc2)C(=O)Nc2nccs2)ccc1OC(C)=O,-6.2,-3.5,395.1*,0.4
COc1ccc(CNc2ccccc2)cc1Br,-3.1,17.3,-16.6,nt
COC(=O)c1ccc(CSc2nc3cc(Cl)ccc3s2)o1,0.4,5.0,9.2,nt
CCC(CC)C(=O)N1CCCC(c2nc(-c3cccs3)no2)C1 (configuration not stated),0.2,4.2,503.1*,0.6

# Bioassay records from PubChem.
